Measured values reported in ChEMBL document CHEMBL4480369, “Discovery of 3-hydroxy-3-pyrrolin-2-one-based mPGES-1 inhibitors using a multi-step virtual screening protocol” (Medchemcomm, 2018).

Columns and labels:
[1] = biological target: T1, Prostaglandin E synthase (Homo sapiens) (UniProt O14684); assay: Inhibition of mPGES1 in IL1beta-stimulated human A549 cell microsomes assessed as residual activity at 10 uM using PGH2 as substrate preincubated for 15 mins followed by substrate addition and measured after 1 min by RP-HPLC analysis relative to control
T1 sequence (whole entry): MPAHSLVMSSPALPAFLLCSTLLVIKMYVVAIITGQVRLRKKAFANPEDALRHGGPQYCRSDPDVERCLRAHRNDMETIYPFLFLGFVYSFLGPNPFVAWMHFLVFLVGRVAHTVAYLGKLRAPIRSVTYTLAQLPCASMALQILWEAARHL
How it was run: (§1)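 mPGES-1 source was microsomes from A549 cells treated 48 h with IL-1β (1 ng ml–1), obtained by sonication and differential centrifugation (10 000×g, then 174 000×g, 4 °C). Microsomes diluted in 0.1 M potassium phosphate pH 7.4 with 2.5 mM glutathione. Compound or DMSO vehicle added for 15 min at 4 °C; 20 μM PGH2 then reacted 1 min at 4 °C. Stopped with FeCl2/citric acid containing 11β-PGE2; PGE2 measured by SPE and RP-HPLC.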

Prostaglandin E synthase = biological target: T2, Prostaglandin E synthase (Homo sapiens, UniProt O14684); assay: Inhibition of mPGES1 in IL1beta-stimulated human A549 cell microsomes using PGH2 as substrate preincubated for 15 mins followed by substrate addition and measured after 1 min by RP-HPLC analysis; how it was run: as §1
T2 sequence (O14684 whole entry): T1 sequence (whole entry)

[2] = biological target: T3, Polyunsaturated fatty acid 5-lipoxygenase (Homo sapiens) (UniProt P09917); assay: Inhibition of 5-LO in human neutrophils assessed as residual activity at 10 uM using arachidonic acid as substrate preincubated for 10 mins followed by substrate addition and measured after 10 mins by RP-HPLC analysis
T3 sequence (whole entry): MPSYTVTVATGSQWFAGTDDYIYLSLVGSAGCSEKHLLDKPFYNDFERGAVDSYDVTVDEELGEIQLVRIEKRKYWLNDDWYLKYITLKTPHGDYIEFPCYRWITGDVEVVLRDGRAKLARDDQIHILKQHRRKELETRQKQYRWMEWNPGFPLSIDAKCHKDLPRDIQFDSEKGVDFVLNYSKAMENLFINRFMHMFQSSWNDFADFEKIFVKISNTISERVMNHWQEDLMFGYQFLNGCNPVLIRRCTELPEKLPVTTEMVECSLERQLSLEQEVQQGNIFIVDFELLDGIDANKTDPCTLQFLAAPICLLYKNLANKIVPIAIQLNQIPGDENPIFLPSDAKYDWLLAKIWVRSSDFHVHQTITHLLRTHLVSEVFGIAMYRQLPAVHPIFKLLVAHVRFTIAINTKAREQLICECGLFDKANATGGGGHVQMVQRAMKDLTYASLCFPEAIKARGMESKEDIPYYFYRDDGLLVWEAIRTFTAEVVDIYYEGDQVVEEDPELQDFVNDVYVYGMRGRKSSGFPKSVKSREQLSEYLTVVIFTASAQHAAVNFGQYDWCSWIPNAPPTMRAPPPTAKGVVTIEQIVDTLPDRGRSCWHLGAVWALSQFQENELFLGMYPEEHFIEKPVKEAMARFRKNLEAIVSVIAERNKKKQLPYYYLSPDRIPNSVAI
How it was run: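 Freshly isolated human peripheral-blood neutrophils at 5 × 10^6 cells per ml in PBS pH 7.4 with 1 mM CaCl2 and 1 mg mL–1 glucose. Cells pre-treated 10 min with compound in DMSO (final 0.1%). Stimulated with 2.5 μM Ca2+ ionophore A23187 plus 20 μM arachidonic acid for 10 min at 37 °C, then stopped on ice with methanol. After C18 solid-phase extraction, LTB4 all-trans isomers and 5-H(P)ETE quantified by RP-HPLC against PGB1 internal standard.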

Row | SMILES | Activity [1] [%] | IC50 (Prostaglandin E synthase) [nM] | Activity [2] [%]
1 | CCOc1ccc(N2CC(c3nc4ccccc4n3CCOc3ccc(Cl)cc3)CC2=O)cc1 (configuration not stated) | 65.3 | – | –
2 | O=C(C1=C(O)C(=O)N(c2ncc(S(=O)(=O)c3ccc([N+](=O)[O-])cc3)s2)C1c1cccc(Cl)c1)c1ccc(Cl)cc1 (configuration not stated) | 25 | 1900 | 56.6
3 | CCOC(=O)C1CCCN(c2nc3c(C)cccn3c(=O)c2/C=C(\C#N)C(=O)NCc2ccccc2)C1 (configuration not stated) | 86.8 | – | –
4 | Cc1sc2ncn(CC(=O)Nc3ccc(Oc4ccccc4)cc3)c(=O)c2c1-c1ccccc1 | 82.6 | – | –

More lines, now with the values ahead:

Row | Activity [1] [%] | IC50 (Prostaglandin E synthase) [nM] | Activity [2] [%] | SMILES
5 | 72.1 | – | – | COc1ccc(C(=O)N/C(=C\c2ccc(-c3ccccc3Cl)o2)C(=O)NCCCO)cc1
6 | 30.5 | 3700 | 92.5 | CCOc1ccc(C2C(C(=O)c3cc4ccccc4o3)=C(O)C(=O)N2c2nnc(SCc3ccc(Cl)cc3)s2)cc1OC (configuration not stated)
7 | 88.6 | – | – | COc1ccc(C(=O)N/C(=C\c2ccc(-c3cccc(C(F)(F)F)c3)o2)C(=O)NC(C)(C)C)cc1
8 | 80.1 | – | – | CC(=O)N[C@H]1[C@H](Oc2ccc(Nc3nc(-c4ccc(Cl)cc4)nc4ccccc34)cc2)O[C@H](CO)[C@@H](O)[C@H]1O
